Measurements of several laboratories.
Protocols differ between the studies behind these lines.
Target: Serine/threonine-protein kinase Chk1 (CHEK1, Homo sapiens, UniProt O14757)
One construct used (O14757 1-476): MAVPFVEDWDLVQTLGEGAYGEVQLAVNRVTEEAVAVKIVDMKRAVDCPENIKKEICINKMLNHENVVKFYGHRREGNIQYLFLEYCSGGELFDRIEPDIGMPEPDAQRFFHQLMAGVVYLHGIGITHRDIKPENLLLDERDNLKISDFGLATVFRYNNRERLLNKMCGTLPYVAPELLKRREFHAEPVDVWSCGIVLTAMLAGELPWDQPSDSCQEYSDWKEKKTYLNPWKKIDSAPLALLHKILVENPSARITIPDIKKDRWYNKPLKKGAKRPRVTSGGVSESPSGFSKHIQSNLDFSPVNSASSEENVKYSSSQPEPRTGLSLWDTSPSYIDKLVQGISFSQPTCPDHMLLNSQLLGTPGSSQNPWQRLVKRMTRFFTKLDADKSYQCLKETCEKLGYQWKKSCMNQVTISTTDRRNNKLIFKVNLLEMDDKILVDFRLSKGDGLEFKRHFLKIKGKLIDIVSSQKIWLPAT

CC(C)CC(=O)N1CCc2nc(-c3ccc(Br)cc3)nc(N(C)Cc3ccccc3)c2C1 — remaining binding (cell-free assay, competition with immobilised ligand; 0.1 µM): 100%
CN(C)c1ncc(F)c(-c2cnn3ncccc23)n1 — remaining binding (binding; 1 µM): 87%
CCN1CCN(Cc2ccc(C(=O)Nc3ccc(C)c(Oc4ccc5c(c4)CC(=O)N5)c3)cc2C(F)(F)F)CC1 — remaining binding (binding, competition with immobilised ligand; 1 µM): 100%
C[C@H]1CCN(c2nccc(-c3cnn4ncccc34)n2)C1 — remaining binding (binding; 1 µM): 76%
N#Cc1ccccc1CSc1nnc2c(n1)[nH]c1ccccc12 — remaining binding (binding, competition with immobilised ligand; 10 µM): 87%
O=C(NCCCC1CCCCC1)c1ccc(CNC(=O)c2cnn(-c3ccccc3)c2C(F)(F)F)cc1 — remaining binding (cell-free assay, competition with immobilised ligand; 0.1 µM): 100%
Nc1ncc2c(n1)-c1c([nH]c3ccc(C#CC4CC4)cc13)CCCC2 — remaining binding (binding, competition with immobilised ligand; 1 µM): 97%
O=C(c1ccc(Nc2ncc(Cl)c(-c3ccc(Cl)s3)n2)cc1)N1CCC(N2CCCC2)CC1 — remaining binding (binding, competition with immobilised ligand; 1 µM): 37%
c1cnn2ncc(-c3ccnc(N4CCC45COC5)n3)c2c1 — remaining binding (binding; 1 µM): 89%
CNC(=O)c1ccc(Nc2ncc(C(F)(F)F)c(NCc3nccnc3N(C)S(C)(=O)=O)n2)cc1 — remaining binding (cell-free assay, competition with immobilised ligand; 0.1 µM): 100%
C[C@@H]1CN(c2ccc3ncc(-c4ccc5[nH]nc(C6CC6)c5c4)n3n2)C[C@H](C)O1 — remaining binding (binding, competition with immobilised ligand; 0.5 µM): 100%
CC(=O)c1c(NS(C)(=O)=O)c2cc(-c3ccc(Cl)cc3)c(-c3ccc(Cl)cc3Cl)nc2n(C)c1=O — remaining binding (cell-free assay, competition with immobilised ligand; 1 µM): 100%
O=C(NCCCN1CCOCC1)c1ccc(Nc2ncc(Cl)c(-c3ccc(Cl)s3)n2)cc1 — remaining binding (binding, competition with immobilised ligand; 1 µM): 57%
O=C(NCC1CCOCC1)c1n[nH]cc1NC(=O)c1c(F)cccc1F — remaining binding (binding, competition with immobilised ligand; 1 µM): 100%
CN(C)C(=O)Cn1cc(-c2nc([C@@](C)(c3ccc(-c4cnc(N)nc4)cc3)C3CC3)no2)cn1 — remaining binding (cell-free assay, competition with immobilised ligand; 1 µM): 85%
FC(F)(F)Oc1cccc(-c2cnc3ccc(-c4ccncc4)nn23)c1 — remaining binding (cell-free assay, competition with immobilised ligand; 5 µM): 100%
CC1CCCN1c1nccc(-c2cnn3ncccc23)n1 (stereo not drawn) — remaining binding (binding; 1 µM): 99%
CCc1ccccc1C(=O)Nc1n[nH]c2c(C)c(F)c(C3C(C#N)=C(C)N(C)C(C)=C3C#N)cc12 — remaining binding (cell-free assay, competition with immobilised ligand; 1 µM): 91%
N[C@@H]1CCN(c2nccc(-c3cnn4ncccc34)n2)C1 — remaining binding (binding; 1 µM): 100%
COc1cnc(Nc2cccc(S(N)(=O)=O)c2)nc1N1CCN(c2ccccc2)CC1 — remaining binding (binding, competition with immobilised ligand; 1 µM): 100%
COc1ccnn2ncc(-c3ccnc(N(C)C)n3)c12 — remaining binding (binding; 1 µM): 94%
O=C(c1ccc(Nc2ncc(Cl)c(-c3cc4ccccc4s3)n2)cc1)N1CCC(N2CCCC2)CC1 — remaining binding (binding, competition with immobilised ligand; 1 µM): 54%
CC(=O)N1CCC(c2ccc(C(=O)NC(=N)N)cc2C(F)(F)F)CC1 — remaining binding (cell-free assay, competition with immobilised ligand; 1 µM): 95%
CN(C)c1nccc(-c2cnn3ncccc23)n1 — remaining binding (binding; 1 µM): 100%
